# Active and inactive are the calls of the source. No cut-off for these calls is given here.
# How the values were obtained:
# Staphylococcus aureus [1] = assay: Antibacterial activity against methicillin-resistant Staphylococcus aureus BAA-1695 after 20 hrs by broth microdilution method; type: functional; conditions: BAA-1695, 20 h
# Procedure, shortened: (§1)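 Broth microdilution per CLSI in cation-adjusted Mueller-Hinton broth with 0.002% polysorbate 80. Analogues were made up as 10 mg/mL DMSO stocks, then diluted in MHB. Inoculum approx. 5×10^5 cells/mL. Incubated 20 h at 37°C; MIC taken as the lowest concentration with no visible growth. Run three times.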
# [2] = Binding affinity to undecaprenyl-phosphate at 1 to 4 nmol after 30 mins by TLC method
# Procedure, shortened: (§2)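 Lipid II or C55-P (1 nmol) incubated with 1, 2, 3 or 4 nmol compound in 50 mM Tris/HCl pH 7.5, 30 min at rt. Extracted twice with pyridinium acetate (6 M, pH 4.2)/butanol (1:2), then washed with butanol-saturated water. Organic phase run on silica TLC in chloroform/methanol/water/ammonia (88:48:10:1) and stained with phosphomolybdic acid; loss of lipid band scored. Done twice.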
# Streptococcus pneumoniae [3] = assay: Antibacterial activity against Streptococcus pneumoniae D39 infected in C57BL/6J mouse at 5 x 10^4 cfu/mouse assessed as reduction of bacterial burden in blood at 1 to 5 mg/kg, iv administered 1 hr post infection measured after 12 to 22 hrs relative to control; type: functional
# Procedure, shortened: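 Female C57BL/6J mice, 6-8 weeks, 4 per group, given 0.2 mL S. pneumoniae D39 i.p. (5×10^4 c.f.u. per mouse). At 1 h post-infection a single i.v. dose of 5 or 1 mg/kg was given in PBS:Cremophor-EL:DMSO (94:5:1). Vehicle and vancomycin 5 mg/kg groups were included. Blood c.f.u. counted at 12, 18 and 22 h.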
# Streptococcus pneumoniae [4] = assay: Antibacterial activity against Streptococcus pneumoniae D39 after 20 hrs by broth microdilution method; type: functional; conditions: D39, 20 h
# Procedure, shortened: (§3)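 CLSI broth microdilution in cation-adjusted Mueller-Hinton broth with 3% lysed horse blood for streptococci and 0.002% polysorbate 80. Compounds taken from 10 mg/mL DMSO stocks and diluted in broth. Inoculum about 5×10^5 cells/mL. After 20 h at 37 °C, MIC read as lowest concentration with no visible growth. Done three times.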
# Staphylococcus aureus [5] = assay: Antibacterial activity against Staphylococcus aureus ATCC 29213 at lipid 2/test compound molar ratio 0.5 preincubated with lipid 2 for 30 mins followed by bacterial inoculation measured after overnight incubation; type: functional
# Procedure, shortened: (§4)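 Test agent at 4x or 8x its broth MIC mixed with lipid II or C55-P (2x or 0.5x molar excess over compound) in MHII broth with 0.05% tween-80, 30 min at rt; exponential S. aureus ATCC 29213 then added to final OD600 0.001. Overnight at 37 °C; growth judged by eye and plate-reader absorbance. Run two or three times.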
# Streptococcus pneumoniae [6] = assay: Antibacterial activity against Streptococcus pneumoniae D39 infected in C57BL/6J mouse at 1 x 10^4 cfu/mouse assessed as mouse survival rate at 1 to 5 mg/kg, iv administered 1 hr post infection measured after 48 hrs relative to control; type: functional
# Procedure, shortened: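 C57BL/6J female mice, 6-8 weeks, infected i.p. with 0.2 mL S. pneumoniae D39 suspension (1×10^4 c.f.u. per mouse), an inoculum giving at least 90% mortality within 48 h; 6 per group. Single i.v. dose 1 h post-infection at 5, 2 or 1 mg per kg in PBS:Cremophor-EL:DMSO (94:5:1); vehicle and vancomycin (5 mg per kg) controls. Survival scored at 48 h; log-rank test.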
# [7] = Binding affinity to Bacillus subtilis UDP-MurNAc-L-Ala-gamma-DGlu-meso-Dap-D-Ala-D-Ala by ITC method
# Procedure, shortened: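 Park's nucleotide was isolated from Bacillus subtilis. ITC run at 25 °C in DMSO:H2O (85:15). The lipid II analogue (0.375 mM) was titrated into 0.025 mM test compound.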
# Staphylococcus aureus [8] = assay: Antibacterial activity against methicillin-sensitive Staphylococcus aureus TH 4806 after 20 hrs by broth microdilution method; type: functional; conditions: TH 4806, 20 h; procedure, shortened: as §1
# [9] = Binding affinity to lipid 2 at 4 nmol after 30 mins by TLC method; procedure, shortened: as §2
# Enterococcus faecalis = assay: Antibacterial activity against […] Enterococcus faecalis ATCC 29212 after 20 hrs by broth microdilution method; type: functional; conditions: ATCC 29212, 20 h; procedure, shortened: as §1
# Staphylococcus aureus [10] = assay: Antibacterial activity against Staphylococcus aureus ATCC 29213 at undecaprenyl-phosphate/test compound molar ratio 0.5 to 2 preincubated with undecaprenyl-phosphate for 30 mins followed by bacterial inoculation measured after overnight incubation; type: functional; procedure, shortened: as §4
# Staphylococcus aureus [11] = assay: Antibacterial activity against Staphylococcus aureus ATCC 29213 at lipid 2/test compound molar ratio 2 preincubated with lipid 2 for 30 mins followed by bacterial inoculation measured after overnight incubation; type: functional; procedure, shortened: as §4
# Streptococcus pyogenes = assay: Antibacterial activity against Streptococcus pyogenes ATCC 19615 after 20 hrs by broth microdilution method; type: functional; conditions: ATCC 19615, 20 h; procedure, shortened: as §3
smiles,measurement,setting,value
CC[C@@H](C)[C@@H](NC(=O)[C@@H](CCC(N)=O)NC(=O)[C@H](CO)NC(=O)[C@@H](NC(=O)[C@H](N)Cc1ccc(-c2ccccc2)cc1)[C@@H](C)CC)C(=O)N[C@H](C(=O)N[C@@H](CO)C(=O)N[C@H]1C(=O)N[C@@H](C)C(=O)N[C@@H](CCCCN)C(=O)N[C@@H]([C@@H](C)CC)C(=O)O[C@H]1C)[C@@H](C)CC,MIC,Staphylococcus aureus [1],0.5 µg/mL
same,Activity,[2],inactive
same,Activity,Streptococcus pneumoniae [3],6 deltalog10CFU/ml
same,MIC,Streptococcus pneumoniae [4],< 0.032 µg/mL
same,Activity,Staphylococcus aureus [5],Active
same,Survival,Streptococcus pneumoniae [6],100%
same,Kd,[7],23 µM
same,MIC,Staphylococcus aureus [8],0.5 µg/mL
same,Activity,[9],inactive
same,MIC,Enterococcus faecalis,0.5 µg/mL
same,Activity,Staphylococcus aureus [10],Active
same,Activity,Staphylococcus aureus [11],inactive
same,MIC,Streptococcus pyogenes,< 0.25 µg/mL

# Source: ChEMBL document CHEMBL4043311, “Developing Equipotent Teixobactin Analogues against Drug-Resistant Bacteria and Discovering a Hydrophobic Interaction between Lipid II and Teixobactin” (J Med Chem, 2018)
